Assays:
[1] = proposed threshold; cited from earlier work
[2] = Open-label drug–drug interaction study: dasatinib plasma pharmacokinetics; format: in vivo, human
How it was run: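 Healthy fasted volunteers (N = 18). Test compound given as a 100 mg IR tablet orally with ~240 mL water on day 1 alone and on day 6 after 40 mg delayed-release PPI QD on evenings of days 2–5. Fasted ≥10 h before and 4 h after dose. K2EDTA plasma was analysed by LC-MS/MS (LLOQ 0.75 ng/mL). PK was non-compartmental, with day 6/day 1 geometric mean ratios and 90% CI from ANOVA on ln-values.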

[3] = cited from earlier work
[4] = omeprazole 40 mg at steady state, 10 h before crystalline dasatinib 100 mg

Structure (SMILES): Cc1nc(Nc2ncc(C(=O)Nc3c(C)cccc3Cl)s2)cc(N2CCN(CCO)CC2)n1 [Crystalline Dasatinib, dasatinib]
- Cmax threshold for achieving MMR [1]: 69.2 ng/mL
- extrapolated area in the plasma concentration–time profile (mean ± SD) ([2]; crystalline dasatinib formulation administered alone): 2.7%
- reduction in dasatinib plasma exposure ([2]; dosing interval of 10 h between PPI and crystalline dasatinib): ~90%
- AUC(0-t) ([2]; human, plasma, oral, 100 mg): 735 ng·h/mL
- Cmax ([2]; human, plasma, oral, 100 mg): 195 ng/mL
- AUC(0-t) ([2]; human, plasma, po, 100 mg): 798 ± 274 ng·h/mL
- Cmax ([2]; human, plasma, po, 100 mg): 225 ± 105 ng/mL
- half-life ([2]; human, plasma, po, 100 mg): 5.7 ± 1.5 h
- mean reduction of Cmax by omeprazole comedication [2, 4]: 96%
- reduction of AUC0-24 by omeprazole comedication [2, 4]: 89%
- reduction of GI absorption and bioavailability ([2]; omeprazole at steady state dosed in the evening 10 h prior to crystalline dasatinib): about 90%
- Cmax ratio Test/Control (geometric means) ([2]; test = with omeprazole, control = crystalline dasatinib alone, 90% CI 2.73-4.96): 3.7%
- AUC0-24 ratio Test/Control (geometric means) ([2]; test = with omeprazole, control = crystalline dasatinib alone, 90% CI 9.13-14.59): 11.5%
- effect on dasatinib plasma exposure ([3]; antacid administered 2 h prior to crystalline dasatinib): unaffected
- reduction in absorption and bioavailability of dasatinib with PPIs ([3]; experimental setting controlled for gastric pH above 4): ≤ 80%
